Experimental data as given in PubChem BioAssay AID602394 (Broad Institute, 2012).
Where “and” joins values, the source holds several entries; their conditions need not be identical. Equal values may be shown once. Calls of active or inactive are those of the source.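 The calls were made as follows: active = falling signal, meaning toxicity, with AC50 at or below twice the top valid dose for that sample; inconclusive = flat curve showing 30 to 70% toxicity, or poor fit; inactive = the rest.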

Tested on: not listed separately
Assay: mammalian cell viability loss – dry powder, set 2, plate reader, cytotoxicity control for antifungal single agent project, dose response (AID 602394)
Conditions: NIH 3T3 fibroblast viability, Alamar Blue fluorescence, 48 h; at 2.6 µM (top of the series)
How it was run: (§1)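 assay system = NIH 3T3 fibroblasts | amount = 1,000 cells/well | signal = Alamar Blue fluorescence at 1:200 final, Ex 544 nm, Em 590 nm | controls = geldanamycin at 10 µM as inhibition control | times = 48 h compound exposure at 37 °C, then 2–3 h dye incubation | buffer or medium = Optimem plus 2.5% FBS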

Compound | activity change, negative = toxicity
CC1/C=C/C=C\C=C\C=C\C=C\C=C\C=C\C(O[C@H]2OC(C)C(O)C(N)C2O)CC2OC(O)(CC(O)CC(O)C(O)CCC(O)CC(O)CC(=O)OC(C)C(C)C1O)CC(O)C2C(=O)O (stereo partly drawn) | -14.9% (inactive)

Same assay, conditions: NIH 3T3 fibroblast viability, Alamar Blue fluorescence, 48 h; at 26 µM (top of the series)

Compound | activity change, negative = toxicity
Cc1ccc(N2C(=S)N(C)C(=O)C23CCCCC3)cc1 | -4.95% (inactive) and -14.4% (inactive)
CCOC(=O)N1C(=O)C2(CCCCC2)N(c2ccccc2C)C1=S | -14% (inactive)
CCOC(=O)N1C(=O)C2(CCCCC2)N(Cc2ccccc2)C1=S | -2.91% (inactive)
CCOC(=O)N1C(=O)C2(CCOCC2)N(c2ccc(C)cc2)C1=S | 8.99% (inactive)
Cc1ccc(N2C(=O)N(C)C(=O)C23CCCCC3)cc1 | -27.1% (inactive)
Cc1ccc(N2C(=S)N(C(=O)Oc3ccccc3)C(=O)C23CCCCC3)cc1 | 0.942% (inactive)
O=C1NC(=S)N(Cc2ccccc2)C12CCCCC2 | 5.77% (inactive)
Cc1ccc(N2C(=S)NC(=O)C23CCC3)cc1 | 25% (inactive)
CCOC(=O)N1C(=O)C2(CCCC2)N(c2ccc(C)cc2)C1=S | 8.13% (inactive)
CCOC(=O)N1C(=O)C2(CCCCC2)N(c2ccc(C#N)cc2)C1=S | 10.9% (inactive)
CCOC(=O)N1C(=O)C(C)(C)N(c2ccc(C)cc2)C1=S | 14.6% (inactive)
CCCCN1C(=O)N(c2ccc(C)cc2)C2(CCCCC2)C1=O | -35.3% (inactive)
CC(C)N1C(=S)NC(=O)C12CCCCC2 | 47.5% (inactive)
O=C1NC(=S)N(c2ccc(F)cc2)C12CCCCC2 | 10.6% (inactive)
CCOC(=O)N1C(=O)C2(CCCCC2)N(c2ccccc2)C1=S | 17.3% (inactive)
CCOC(=O)N1C(=O)C2(CCC2)N(c2ccc(C)cc2)C1=S | -6.41% (inactive)
Cc1ccc(N2C(=O)C(=O)NC2=S)cc1 | 3.56% (inactive)

Compound | activity change, negative = toxicity
CCOC(=O)N1C(=O)N(c2ccc(C)cc2)C2(CCCCC2)C1=O | 7.79% (inactive)
Cc1ccc(N2C(=S)NC(=O)C23CCOCC3)cc1 | 29.4% (inactive)
Cc1ccc(N2CC(=O)NC2=O)cc1 | 22.5% (inactive)
Cc1ccc(N2C(=S)N(S(C)(=O)=O)C(=O)C23CCCCC3)cc1 | -8.26% (inactive)
CCCc1ccc(N2C(=S)N(C(=O)OCC)C(=O)C23CCCCC3)cc1 | -15.8% (inactive)
Cc1ccc(N2C(=S)NC(=O)C2(C)C)cc1 | -5% (inactive)
Cc1ccc(N2C(=O)C3(CCCCC3)NC2=S)cc1 | -13% (inactive)
CCOC(=O)N1C(=O)C2(CCCCC2)N(c2ccc(OC)cc2)C1=S | 21.1% (inactive)
CCOC(=O)N1C(=O)C2(CCCCC2)NC1=S | 4.41% (inactive)
CCOC(=O)N1C(=O)C2(CCCCC2)N(C(C)C)C1=S | -8.87% (inactive)
O=C1NC(=S)NC12CCCCC2 | 3.57% (inactive)
Cc1ccc(N2C(=O)NC(=O)C23CCCCC3)cc1 | -10.2% (inactive)
O=C1NC(=S)N(c2ccccc2)C12CCCCC2 | 52.9% (inactive)
Cc1ccc(N2C(=S)NC(=O)C23CCCCC3)cc1 | 12.5% (inactive)
CCOC(=O)N1C(=S)NC(=O)C12CCCCC2 | 2.71% (inactive)
CCOC(=O)N1C(=O)C2(CCCCC2)N(c2ccc(F)cc2)C1=S | -18.1% (inactive)

Tested on: NIH 3T3 fibroblast viability, Alamar Blue fluorescence, 48 h
Assay: as above
Conditions: not given
How it was run: as §1

Compound | AC50
CCOC(=O)N1C(=O)C2(CCCCC2)N(c2ccc(C(C)C)cc2)C1=S | 13.8 µM
Cc1ccc(N2CC(=O)NC2=S)cc1 | 20.7 µM
CCOC(=O)N1C(=O)C2(CCCCC2)N(c2ccc(CC)cc2)C1=S | 19.5 µM
CCCCN1C(=O)C2(CCCCC2)N(c2ccc(C)cc2)C1=S | 24.2 µM
Cc1ccc(N2C(=S)N(C(=O)OCc3ccccc3)C(=O)C23CCCCC3)cc1 | 6.98 µM
CCOC(=O)N1C(=O)C2(CCCCC2)N(c2ccc(C(C)(C)C)cc2)C1=S | 16.5 µM
CCOC(=O)N1C(=O)C2(CCCCC2)N(c2ccc(-c3ccccc3)cc2)C1=S | 9.81 µM
CCOC(=O)N1C(=O)C2(CCCCC2)N(c2cccc(C)c2)C1=S | 24.2 µM
CCCC(=O)N1C(=O)C2(CCCCC2)N(c2ccc(C)cc2)C1=S | 18.8 µM
CCOC(=O)N1C(=O)C2(CCCCC2)N(c2ccc(Cl)cc2)C1=S | 22.3 µM
Cc1ccc(N2C(=S)N(C(=O)OC(C)C)C(=O)C23CCCCC3)cc1 | > 52 µM (inactive)
CCOC(=O)N1C(=O)C2(CCCCC2)N(c2ccc(C(F)(F)F)cc2)C1=S | 12.5 µM
CCCCN1C(=O)N(c2ccc(C)cc2)C2(CCCCC2)C1=S | 20.9 µM
CCOC(=O)N1C(=S)N(c2ccc(C)cc2)C2(CCCCC2)C1=NCc1ccccc1 | > 52 µM (inactive)
